Experimental data taken from ChEMBL document CHEMBL1687766, “In vitro activity of the new multivalent glycopeptide-cephalosporin antibiotic TD-1792 against vancomycin-nonsusceptible Staphylococcus isolates” (Antimicrob Agents Chemother, 2010).
≈ marks a conversion by molar mass, not a printed value.

Assays:
[1] = tested on: Staphylococcus aureus; experiment: Antimicrobial activity against vancomycin-intermediate Staphylococcus aureus isolate MU50 assessed as bacterial count at 4 times MIC after 24 hrs by colony counting method; assay type: functional
Outline: (§1)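 24-h time-kill run in triplicate in supplemented Mueller-Hinton broth (12.5 μg/ml Mg, 25 μg/ml Ca), adjusted to 1.1–1.3 mM Ca for daptomycin. […] Samples were taken at 0, 1, 4, 8 and 24 h and counted on BHI agar after 24 h at 35°C. Value is log10 CFU/ml change from baseline at 24 h.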

[2] = tested on: Staphylococcus aureus; experiment: Antimicrobial activity against vancomycin-intermediate Staphylococcus aureus isolate MU50 assessed as bacterial count at 8 times MIC after 24 hrs by colony counting method; assay type: functional; outline: as §1
[3] = tested on: Staphylococcus aureus; experiment: Antimicrobial activity against vancomycin-intermediate Staphylococcus aureus isolate MU50 assessed as bacterial count at 16 times MIC after 24 hrs by colony counting method; assay type: functional
Outline: (§2)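 Time-kill in triplicate. Mid-exponential culture (OD600 ~0.3) diluted in supplemented Mueller-Hinton broth to 5 × 10^6 CFU/ml. Daptomycin was run at physiologic calcium, 1.1 to 1.3 mM. […] Samples at 0, 1, 4, 8 and 24 h were diluted in cold saline or vacuum filtered, then spiral-plated on BHI agar for 24 h at 35°C. Value is the log10 CFU/ml change from baseline at 24 h.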

[4] = tested on: Staphylococcus aureus; experiment: Antimicrobial activity against vancomycin-intermediate Staphylococcus aureus isolate MU50 assessed as bacterial count at 32 times MIC after 24 hrs by colony counting method; assay type: functional; outline: as §1
[5] = tested on: Staphylococcus aureus; experiment: Antimicrobial activity against vancomycin-intermediate Staphylococcus aureus isolate NJ992 assessed as bacterial count at 4 times MIC after 24 hrs by colony counting method; assay type: functional; outline: as §1
[6] = tested on: Staphylococcus aureus; experiment: Antimicrobial activity against vancomycin-intermediate Staphylococcus aureus isolate NJ992 assessed as bacterial count at 8 times MIC after 24 hrs by colony counting method; assay type: functional; outline: as §1
[7] = tested on: Staphylococcus aureus; experiment: Antimicrobial activity against vancomycin-intermediate Staphylococcus aureus isolate NJ992 assessed as bacterial count at 16 times MIC after 24 hrs by colony counting method; assay type: functional; outline: as §1
[8] = tested on: Staphylococcus aureus; experiment: Antimicrobial activity against vancomycin-intermediate Staphylococcus aureus isolate NJ992 assessed as bacterial count at 32 times MIC after 24 hrs by colony counting method; assay type: functional; outline: as §1
[9] = tested on: Staphylococcus aureus; experiment: Antimicrobial activity against vancomycin-resistant Staphylococcus aureus isolate MI assessed as bacterial count at 4 times MIC after 24 hrs by colony counting method; assay type: functional; outline: as §2
[10] = tested on: Staphylococcus aureus; experiment: Antimicrobial activity against vancomycin-resistant Staphylococcus aureus isolate MI assessed as bacterial count at 8 times MIC after 24 hrs by colony counting method; assay type: functional; outline: as §2
[11] = tested on: Staphylococcus aureus; experiment: Antimicrobial activity against vancomycin-resistant Staphylococcus aureus isolate MI assessed as bacterial count at 16 times MIC after 24 hrs by colony counting method; assay type: functional; outline: as §2
[12] = tested on: Staphylococcus aureus; experiment: Antimicrobial activity against vancomycin-resistant Staphylococcus aureus isolate MI assessed as bacterial count at 32 times MIC after 24 hrs by colony counting method; assay type: functional; outline: as §2
[13] = tested on: Staphylococcus aureus; experiment: Antimicrobial activity against vancomycin-resistant Staphylococcus aureus isolate PA assessed as bacterial count at 4 times MIC after 24 hrs by colony counting method; assay type: functional; outline: as §2
[14] = tested on: Staphylococcus aureus; experiment: Antimicrobial activity against vancomycin-resistant Staphylococcus aureus isolate PA assessed as bacterial count at 8 times MIC after 24 hrs by colony counting method; assay type: functional; outline: as §2
[15] = tested on: Staphylococcus aureus; experiment: Antimicrobial activity against vancomycin-resistant Staphylococcus aureus isolate PA assessed as bacterial count at 16 times MIC after 24 hrs by colony counting method; assay type: functional; outline: as §2
[16] = tested on: Staphylococcus aureus; experiment: Antimicrobial activity against vancomycin-resistant Staphylococcus aureus isolate PA assessed as bacterial count at 32 times MIC after 24 hrs by colony counting method; assay type: functional; outline: as §2
[17] = tested on: Staphylococcus aureus; experiment: Antimicrobial activity against vancomycin-resistant Staphylococcus aureus isolate NY after 24 hrs by microdilution method; assay type: functional
Outline: (§3)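 Broth microdilution per CLSI, inoculum 5 × 10^5 CFU/ml, Mueller-Hinton broth with 12.5 μg/ml magnesium and 25 μg/ml calcium (SMHB). Daptomycin was instead tested in SMHB at physiologic calcium (final 1.1 to 1.3 mM). Incubation 24 h at 35°C; MIC read; run in duplicate. MBC from 5-μl samples of clear wells plated on BHI agar, 24 h at 35°C.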

[18] = tested on: Staphylococcus aureus; experiment: Antimicrobial activity against vancomycin-intermediate Staphylococcus aureus isolate NJ992 after 24 hrs by microdilution method; assay type: functional; settings: isolate NJ992, 24 h; outline: as §3
[19] = tested on: Staphylococcus aureus; experiment: Antimicrobial activity against vancomycin-resistant Staphylococcus aureus isolate PA after 24 hrs by microdilution method; assay type: functional; outline: as §3
[20] = tested on: Staphylococcus aureus; experiment: Antimicrobial activity against vancomycin-resistant Staphylococcus aureus isolate MI after 24 hrs by microdilution method; assay type: functional; outline: as §3
[21] = tested on: Staphylococcus aureus; experiment: Antimicrobial activity against vancomycin-intermediate Staphylococcus aureus after 24 hrs by microdilution method; assay type: functional; outline: as §3
[22] = tested on: Staphylococcus haemolyticus; experiment: Antimicrobial activity against vancomycin-intermediate Staphylococcus haemolyticus after 24 hrs by microdilution method; assay type: functional
Outline: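 CLSI broth microdilution in supplemented Mueller-Hinton broth (12.5 μg/ml Mg, 25 μg/ml Ca), with Ca adjusted to 1.1–1.3 mM for daptomycin. Inoculum was 5 × 10^5 CFU/ml, incubated 24 h at 35°C, done in duplicate. For MBC, clear wells were plated on BHI agar and read after 24 h at 35°C.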

[23] = tested on: Staphylococcus aureus; experiment: Antimicrobial activity against vancomycin-heteroresistant Staphylococcus aureus after 24 hrs by microdilution method; assay type: functional; outline: as §3
[24] = tested on: Staphylococcus aureus; experiment: Antimicrobial activity against vancomycin-intermediate Staphylococcus aureus isolate MU50 after 24 hrs by microdilution method; assay type: functional; settings: isolate MU50, 24 h; outline: as §3
[25] = tested on: Staphylococcus aureus; experiment: Antimicrobial activity against methicillin-resistant Staphylococcus aureus infected in patient with complicated skin and skin structure infections assessed as cure rate; assay type: functional
[26] = Plasma protein binding in human; assay type: ADME, cell-free; settings: read-out: PPB (converted)
[27] = Half life of healthy human; assay type: ADME, organism-based; settings: in vivo
[28] = tested on: Serum; experiment: Drug level in serum of healthy human; assay type: ADME, cell-free
[29] = Staphylococcus haemolyticus, 24 h

SMILES | log10CFU/ml [1] | log10CFU/ml [2] | log10CFU/ml [3] | log10CFU/ml [4] | log10CFU/ml [5] | log10CFU/ml [6] | log10CFU/ml [7] | log10CFU/ml [8] | MBC [17] | MIC [17] | MBC [18] | MIC [18] | MBC [19] | MBC [20] | MIC [20] | MBC50 [21] | MBC90 [21] | MBC ([21]; Staphylococcus aureus, 24 h) | MIC50 ([21]; Staphylococcus aureus, 24 h) | MIC90 ([21]; Staphylococcus aureus, 24 h) | also measured
CC(=O)NC[C@H]1CN(c2ccc(N3CCOCC3)c(F)c2)C(=O)O1 [LINEZOLID] | 3.19 | 3.26 | 4.25 | 4.8 | 2.13 | 3.66 | 3.98 | 4.89 | 0.5 µg/mL (≈ 1.48 µM) | 0.25 µg/mL (≈ 0.741 µM) | 2 µg/mL (≈ 5.93 µM) | 1 µg/mL (≈ 2.96 µM) | 4 µg/mL (≈ 11.9 µM) | 16 µg/mL (≈ 47.4 µM) | 1 µg/mL (≈ 2.96 µM) | 8 µg/mL (≈ 23.7 µM) | 0.032 mg/mL (≈ 94.9 µM) | 1 µg/mL (≈ 2.96 µM) | 2 µg/mL (≈ 5.93 µM) | 2 µg/mL (≈ 5.93 µM) | log10CFU/ml [9]: 1.31; log10CFU/ml [10]: 1.55; log10CFU/ml [11]: 3.64; log10CFU/ml [12]: 4.52; log10CFU/ml [13]: 3.24; log10CFU/ml [14]: 4.2; log10CFU/ml [15]: 4.24; log10CFU/ml [16]: 4.95; MBC50 [22]: 8 µg/mL (≈ 23.7 µM); MBC90 [22]: 0.032 mg/mL (≈ 94.9 µM); MBC [22, 29]: 1 µg/mL (≈ 2.96 µM); MIC50 [22, 29]: 2 µg/mL (≈ 5.93 µM); MIC90 [22, 29]: 2 µg/mL (≈ 5.93 µM); MBC ([23]; Staphylococcus aureus, 24 h): 1 µg/mL (≈ 2.96 µM); MIC50 ([23]; Staphylococcus aureus, 24 h): 2 µg/mL (≈ 5.93 µM); MIC90 ([23]; Staphylococcus aureus, 24 h): 2 µg/mL (≈ 5.93 µM); MBC [24]: 32 µg/mL (≈ 94.9 µM); MIC [24]: 1 µg/mL (≈ 2.96 µM)
CN[C@H](CC(C)C)C(=O)N[C@H]1C(=O)N[C@@H](CC(N)=O)C(=O)N[C@H]2C(=O)N[C@H]3C(=O)N[C@H](C(=O)N[C@H](C(=O)O)c4cc(O)cc(O)c4-c4cc3ccc4O)[C@H](O)c3ccc(c(Cl)c3)Oc3cc2cc(c3O[C@@H]2O[C@H](CO)[C@@H](O)[C@H](O)[C@H]2O[C@H]2C[C@](C)(N)[C@H](O)[C@H](C)O2)Oc2ccc(cc2Cl)[C@H]1O [VANCOMYCIN] | 2.71 | 3.32 | 4.48 | 4.41 | 2.88 | 4.3 | 4.58 | 4.79 | 128 µg/mL (≈ 88.3 µM) | 64 µg/mL (≈ 44.2 µM) | 8 µg/mL (≈ 5.52 µM) | 8 µg/mL (≈ 5.52 µM) | 64 µg/mL (≈ 44.2 µM) | > 2050 µg/mL | 1020 µg/mL (≈ 707 µM) | 4 µg/mL (≈ 2.76 µM) | 0.008 mg/mL (≈ 5.52 µM) | 4 µg/mL (≈ 2.76 µM) | 4 µg/mL (≈ 2.76 µM) | 8 µg/mL (≈ 5.52 µM) | Activity [25]: 91.9%; MIC [19]: 32 µg/mL (≈ 22.1 µM); MIC ([21]; Staphylococcus aureus, 24 h): 4 µg/mL (≈ 2.76 µM); MBC50 [22]: 4 µg/mL (≈ 2.76 µM); MBC90 [22]: 0.008 mg/mL (≈ 5.52 µM); MBC [22, 29]: 4 µg/mL (≈ 2.76 µM); MIC [22, 29]: 4 µg/mL (≈ 2.76 µM); MIC50 [22, 29]: 4 µg/mL (≈ 2.76 µM); MIC90 [22, 29]: 8 µg/mL (≈ 5.52 µM); MBC50 [23]: 4 µg/mL (≈ 2.76 µM); MBC90 [23]: 8 µg/mL (≈ 5.52 µM); MBC ([23]; Staphylococcus aureus, 24 h): 4 µg/mL (≈ 2.76 µM); MIC ([23]; Staphylococcus aureus, 24 h): 4 µg/mL (≈ 2.76 µM); MIC50 ([23]; Staphylococcus aureus, 24 h): 4 µg/mL (≈ 2.76 µM); MIC90 ([23]; Staphylococcus aureus, 24 h): 8 µg/mL (≈ 5.52 µM); MBC [24]: 4 µg/mL (≈ 2.76 µM)
CN[C@H](CC(C)C)C(=O)N[C@H]1C(=O)N[C@@H](CC(N)=O)C(=O)N[C@H]2C(=O)N[C@H]3C(=O)N[C@H](C(=O)N[C@H](C(=O)NCCCO/N=C(\C(=O)N[C@@H]4C(=O)N5C(C(=O)[O-])=C(C[n+]6ccccc6)CS[C@H]45)c4nc(N)sc4Cl)c4cc(O)cc(O)c4-c4cc3ccc4O)[C@H](O)c3ccc(c(Cl)c3)Oc3cc2cc(c3O[C@@H]2O[C@H](CO)[C@@H](O)[C@H](O)[C@H]2O[C@H]2C[C@](C)(N)[C@H](O)[C@H](C)O2)Oc2ccc(cc2Cl)[C@H]1O | – | – | – | – | – | – | – | – | – | – | – | – | – | – | – | – | – | – | – | – | fraction unbound [26]: 0.51; half-life [27]: 408 min; Drug uptake [28]: 4.65 µg/mL
